Active and inactive are the calls of the source. The calls are words filed in the database; no cut-off is given here.
Tests used:
[1] = system: DU-145; test: Induction of apoptosis in human DU145 cells assessed as wrinkled cells at 0.5 uM after 48 hrs by Hoechst 33258 staining-based confocal microscopic analysis; type: functional, cell-based
Summary of the method: (§1)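 Hoechst H33258 staining of treated DU-145 cells at 0.5 µM; apoptotic cells (apoptotic bodies, condensation, nuclear fragmentation) counted by manual field quantification under the microscope, compared with control.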

[2] = system: DU-145; test: Induction of apoptosis in human DU145 cells assessed as DNA fragmented cells at 0.5 uM after 48 hrs by Hoechst 33258 staining-based confocal microscopic analysis; type: functional, cell-based; summary of the method: as §1
[3] = biological target: DNA topoisomerase II (Homo sapiens) (UniProt P11388+Q02880); test: Inhibition of DNA-topoisomerase 2 catalytic activity (unknown origin) using catenated kDNA as substrate assessed as formation of nicked circular and relaxed DNA at 1 to 100 uM after 30 mins by agarose gel electrophoresis; type: protein assay
Summary of the method: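 Catenated DNA incubated with topo II and compound at 1, 10 and 100 µM; gel products scored for linear DNA (poison type) versus nicked circular/relaxed DNA retained in wells (catalytic inhibitor type); etoposide at 1, 10, 100 µM as control.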

[4] = system: Calf thymus DNA; test: Induction of DNA intercalation of calf thymus DNA at 1 uM by UV-vis spectrophotometric analysis; type: nucleic-acid assay; conditions: Bos taurus
[5] = system: Calf thymus DNA; test: Binding affinity to calf thymus DNA surface at 1 uM by UV-vis spectrophotometric analysis; type: nucleic-acid assay; conditions: Bos taurus
[6] = system: Calf thymus DNA; test: Induction of DNA intercalation of calf thymus DNA at 10 uM by spectrofluorimetric analysis; type: nucleic-acid assay; conditions: Bos taurus
Summary of the method: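 Fluorescence titration: CT-DNA added to compound solution and quenching of compound emission peak monitored (617 or 567 nm, depending on compound).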

[7] = system: Calf thymus DNA; test: Stabilization of calf thymus DNA at 1:1 DNA to compound molar ratio by CD spectroscopic analysis; type: nucleic-acid assay; conditions: Bos taurus
Summary of the method: (§2)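 CD spectra of CT-DNA with compound added at 10 µM to equal CT-DNA concentration (1:1), then raised to 1:2 DNA:ligand; positive band at 275 nm monitored.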

[8] = system: Calf thymus DNA; test: Stabilization of calf thymus DNA at 1:2 DNA to compound molar ratio by CD spectroscopic analysis; type: nucleic-acid assay; conditions: Bos taurus; summary of the method: as §2
[9] = system: A549; test: Cytotoxicity against human A549 cells after 48 hrs by MTT assay; type: functional, cell-based; conditions: A549, 48 h
Summary of the method: (§3)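 Human cancer cell lines (A549 lung, MCF-7 breast, DU-145 prostate, HeLa cervical) exposed to compounds for 48 h; 50% inhibitory concentration derived, average of three individual experiments; doxorubicin reference agent.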

[10] = system: MCF7; test: Cytotoxicity against human MCF7 cells after 48 hrs by MTT assay; type: functional, cell-based; conditions: MCF7, 48 h; summary of the method: as §3
[11] = system: DU-145; test: Cytotoxicity against human DU145 cells after 48 hrs by MTT assay; type: functional, cell-based; conditions: DU-145, 48 h; summary of the method: as §3
[12] = system: HeLa; test: Cytotoxicity against human HeLa cells after 48 hrs by MTT assay; type: functional, cell-based; summary of the method: as §3
[13] = system: DU-145; test: Cell cycle arrest in human DU145 cells assessed as accumulation at subG1 phase at 0.5 uM after 48 hrs by propidium iodide staining-based flow cytometric analysis (reference value: 6.52%); type: functional
[14] = system: DU-145; test: Cell cycle arrest in human DU145 cells assessed as accumulation at subG1 phase at 1 uM after 48 hrs by propidium iodide staining-based flow cytometric analysis (reference value: 6.52%); type: functional
[15] = system: DU-145; test: Cell cycle arrest in human DU145 cells assessed as accumulation at G0/G1 phase at 0.5 uM after 48 hrs by propidium iodide staining-based flow cytometric analysis (reference value: 85.94%); type: functional
[16] = system: DU-145; test: Cell cycle arrest in human DU145 cells assessed as accumulation at G0/G1 phase at 1 uM after 48 hrs by propidium iodide staining-based flow cytometric analysis (reference value: 85.94%); type: functional
[17] = system: DU-145; test: Cell cycle arrest in human DU145 cells assessed as accumulation at S phase at 0.5 uM after 48 hrs by propidium iodide staining-based flow cytometric analysis (reference value: 4.02%); type: functional
[18] = system: DU-145; test: Cell cycle arrest in human DU145 cells assessed as accumulation at S phase at 1 uM after 48 hrs by propidium iodide staining-based flow cytometric analysis (reference value: 4.02%); type: functional
[19] = system: DU-145; test: Cell cycle arrest in human DU145 cells assessed as accumulation at G2/M phase at 0.5 uM after 48 hrs by propidium iodide staining-based flow cytometric analysis (reference value: 1.97%); type: functional
[20] = system: DU-145; test: Cell cycle arrest in human DU145 cells assessed as accumulation at G2/M phase at 1 uM after 48 hrs by propidium iodide staining-based flow cytometric analysis (reference value: 1.97%); type: functional
[21] = system: DU-145; test: Induction of apoptosis in human DU145 cells assessed as necrotic cells at 0.5 uM after 48 hrs by annexin V-FITC/propidium iodide staining-based flow cytometric analysis (reference value: 0.1%); type: functional
[22] = system: DU-145; test: Induction of apoptosis in human DU145 cells assessed as necrotic cells at 1 uM after 48 hrs by annexin V-FITC/propidium iodide staining-based flow cytometric analysis (reference value: 0.1%); type: functional
[23] = system: DU-145; test: Induction of apoptosis in human DU145 cells assessed as late apoptotic cells at 0.5 uM after 48 hrs by annexin V-FITC/propidium iodide staining-based flow cytometric analysis (reference value: 1.52%); type: functional
[24] = system: DU-145; test: Induction of apoptosis in human DU145 cells assessed as late apoptotic cells at 1 uM after 48 hrs by annexin V-FITC/propidium iodide staining-based flow cytometric analysis (reference value: 1.52%); type: functional
[25] = system: DU-145; test: Induction of apoptosis in human DU145 cells assessed as viable cells at 0.5 uM after 48 hrs by annexin V-FITC/propidium iodide staining-based flow cytometric analysis (reference value: 97.95%); type: functional; conditions: DU-145, 48 h, read-out: Activity
[26] = system: DU-145; test: Induction of apoptosis in human DU145 cells assessed as viable cells at 1 uM after 48 hrs by annexin V-FITC/propidium iodide staining-based flow cytometric analysis (reference value: 97.95%); type: functional; conditions: DU-145, 48 h, read-out: Activity
[27] = system: DU-145; test: Induction of apoptosis in human DU145 cells assessed as early apoptotic cells at 0.5 uM after 48 hrs by annexin V-FITC/propidium iodide staining-based flow cytometric analysis (reference value: 0.43%); type: functional
[28] = system: DU-145; test: Induction of apoptosis in human DU145 cells assessed as early apoptotic cells at 1 uM after 48 hrs by annexin V-FITC/propidium iodide staining-based flow cytometric analysis (reference value: 0.43%); type: functional

inhibition [3]: Active
Activity [4]: Active
Activity [5]: Active
Activity [6]: Active
Activity [7]: Active
Activity [8]: Active
Compound: CSC(=S)NCc1cc2c([nH]c3ccccc32)c(-c2ccc(F)cc2)n1
Activity [1]: Active
Activity [2]: Active
IC50 [9]: 4.36 µM
IC50 [10]: 2.45 µM
IC50 [11]: 1.34 µM
IC50 [12]: 3.46 µM
Activity [13]: 7.34%
Activity [14]: 15.61%
Activity [15]: 84.83%
Activity [16]: 75.52%
Activity [17]: 3.36%
Activity [18]: 3.34%
Activity [19]: 1.98%
Activity [20]: 2.33%
Activity [21]: 0.14%
Activity [22]: 0.96%
Activity [23]: 4.17%
Activity [24]: 14.68%
viability at 0.5 µM [25]: 94.6%
viability at 1 µM [26]: 80%
Activity [27]: 1.07%
Activity [28]: 4.4%
